According to ChEMBL document CHEMBL1142436, “Design and synthesis of 4-substituted indolo[3,2-e][1,2,3]triazolo[1,5-a]pyrimidine derivatives with antitumor activity” (2008):

Key:
Type in all cases: functional
MDA-MB-231 = experiment: Growth inhibition of human MDA-MB-231 cells after 48 hrs; details: MDA-MB-231, 48 h
Outline: (§1)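 NCI ~60-line screen. Cells were grown in RPMI 1640 with 5% FBS and 2 mM L-glutamine and plated at 5000–40000 cells/well. After a 24 h preincubation, five drug concentrations from DMSO stocks were added for 48 h at 37 °C. Cells were TCA-fixed, stained with SRB and read at 515 nm. GI50 was taken from time-zero and control absorbances and reported as pGI50.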

OVCAR-5 = experiment: Growth inhibition of human OVCAR5 cells after 48 hrs; details: OVCAR-5, 48 h; outline: as §1
NCI-H226 = experiment: Growth inhibition of human NCI-H226 cells after 48 hrs; details: NCI-H226, 48 h; outline: as §1
786-0 = experiment: Growth inhibition of human 786-0 cells after 48 hrs; details: 786-0, 48 h; outline: as §1
SW-620 = experiment: Growth inhibition of human SW620 cells after 48 hrs; details: SW-620, 48 h
Outline: (§2)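 NCI 60-line screen: cells in RPMI 1640 with 5% FBS and 2 mM L-glutamine, plated at 5000–40000 cells/well, grown 24 h (37 °C, 5% CO₂), then exposed to five 10-fold or ½-log dilutions (DMSO stock) for 48 h. Fixed with TCA (final 10% for adherent cells, 16% for suspension cells), then SRB stained with absorbance at 515 nm. GI50 from percentage growth relative to time-zero and control wells.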

HCC 2998 = experiment: Growth inhibition of human HCC2998 cells after 48 hrs; details: HCC 2998, 48 h; outline: as §1
OVCAR-3 = experiment: Growth inhibition of human OVCAR-3 cells after 48 hrs; details: OVCAR-3, 48 h; outline: as §1
K562 = experiment: Growth inhibition of human K562 cells after 48 hrs; details: K562, 48 h; outline: as §1
KM12 = experiment: Growth inhibition of human KM12 cells after 48 hrs; details: KM12, 48 h; outline: as §1
HOP-92 = experiment: Growth inhibition of human HOP92 cells after 48 hrs; details: HOP-92, 48 h; outline: as §1
NCI-H460 = experiment: Growth inhibition of human NCI-H460 cells after 48 hrs; details: NCI-H460, 48 h; outline: as §1
RXF 393 = experiment: Growth inhibition of human RXF393 cells after 48 hrs; details: RXF 393, 48 h; outline: as §1
SF-268 = experiment: Growth inhibition of human SF268 cells after 48 hrs; details: SF-268, 48 h; outline: as §1
HT-29 = experiment: Growth inhibition of human HT29 cells after 48 hrs; details: HT-29, 48 h; outline: as §1
SF-295 = experiment: Growth inhibition of human SF295 cells after 48 hrs; details: SF-295, 48 h; outline: as §1
DU-145 = experiment: Growth inhibition of human DU145 cells after 48 hrs; details: DU-145, 48 h; outline: as §1
COLO 205 = experiment: Growth inhibition of human COLO205 cells after 48 hrs; details: COLO 205, 48 h; outline: as §1
NCI/ADR-RES = experiment: Growth inhibition of human NCI/ADR-RES cells after 48 hrs; outline: as §1
EKVX = experiment: Growth inhibition of human EKVX cells after 48 hrs; outline: as §1
LOX IMVI = experiment: Growth inhibition of human LOXIMVI cells after 48 hrs; outline: as §1
UACC-257 = experiment: Growth inhibition of human UACC257 cells after 48 hrs; details: UACC-257, 48 h; outline: as §2
NCI-H23 = experiment: Growth inhibition of human NCI-H23 cells after 48 hrs; details: Homo sapiens, NCI-H23, 48 h; outline: as §1
HL-60 = experiment: Growth inhibition of human HL60 cells after 48 hrs; details: HL-60, 48 h; outline: as §1
SF-539 = experiment: Growth inhibition of human SF539 cells after 48 hrs; details: SF-539, 48 h; outline: as §1
NCI-H522 = experiment: Growth inhibition of human NCI-H522 cells after 48 hrs; details: NCI-H522, 48 h; outline: as §1
MCF7 = experiment: Growth inhibition of human MCF7 cells after 48 hrs; details: MCF7, 48 h; outline: as §1
IGROV-1 = experiment: Growth inhibition of human IGROV1 cells after 48 hrs; details: IGROV-1, 48 h; outline: as §1
M14 = experiment: Growth inhibition of human M14 cells after 48 hrs; details: M14, 48 h; outline: as §1
OVCAR-8 = experiment: Growth inhibition of human OVCAR8 cells after 48 hrs; details: OVCAR-8, 48 h; outline: as §1
UACC-62 = experiment: Growth inhibition of human UACC62 cells after 48 hrs; details: UACC-62, 48 h; outline: as §2
HCT-15 = experiment: Growth inhibition of human HCT15 cells after 48 hrs; details: HCT-15, 48 h; outline: as §1
HCT-116 = experiment: Growth inhibition of human HCT116 cells after 48 hrs; details: HCT-116, 48 h; outline: as §1
[1] = read-out: Log LC50 (the source's name) (converted)

With `CCOC(=O)CNC(=O)CCCn1c(=O)c2c3ccccc3n(C)c2n2nnc(-c3ccccc3)c12` the GI50 (MDA-MB-231) was 14.8 µM, the LC50 (concentration killing 50% of cells) (MDA-MB-231) was > 50.1 µM and the TGI (MDA-MB-231; read-out: pTGI (converted)) was 30.9 µM. For the same molecule, the GI50 (OVCAR-5) was 27.5 µM, the LC50 (concentration killing 50% of cells) (OVCAR-5) was > 50.1 µM and the TGI (OVCAR-5; read-out: pTGI (converted)) was > 50.1 µM. The GI50 (NCI-H226) was 25.1 µM, the CC50 (NCI-H226; [1]) was > 50.1 µM and the TGI (NCI-H226; read-out: pTGI) was > 50.1 µM. The GI50 (786-0) was 5.13 µM, the LC50 (786-0) was > 50.1 µM and the TGI (786-0; read-out: pTGI (converted)) was 17.4 µM. The GI50 (SW-620) was > 50.1 µM, the LC50 (lethal concentration, 50% cell kill) (SW-620) was > 50.1 µM and the TGI (SW-620; read-out: pTGI (converted)) was > 50.1 µM. For the same molecule, the GI50 (HCC 2998) was > 50.1 µM, the LC50 (HCC 2998) was > 50.1 µM and the TGI (HCC 2998; read-out: pTGI (converted)) was > 50.1 µM. The GI50 (OVCAR-3) was 12.6 µM, the LC50 (OVCAR-3) was > 50.1 µM and the TGI (OVCAR-3; read-out: pTGI (converted)) was 49 µM. For the same molecule, the GI50 (K562) was 4.68 µM, the LC50 (K562) was > 50.1 µM and the TGI (K562; read-out: pTGI (converted)) was > 50.1 µM. The GI50 (KM12) was > 50.1 µM, the LC50 (KM12) was > 50.1 µM and the TGI (KM12; read-out: pTGI (converted)) was > 50.1 µM. For the same molecule, the GI50 (HOP-92) was > 50.1 µM, the LC50 (HOP-92) was 3.63 µM and the TGI (HOP-92; read-out: pTGI (converted)) was 14.8 µM. The GI50 (NCI-H460) was > 50.1 µM, the LC50 (NCI-H460) was > 50.1 µM and the TGI (NCI-H460; read-out: pTGI (converted)) was > 50.1 µM. It also gave a GI50 (RXF 393) of 1.32 µM, an LC50 (RXF 393) of 22.4 µM and a TGI (RXF 393; read-out: pTGI (converted)) of 4.37 µM. The GI50 (SF-268) was 14.1 µM, the CC50 (SF-268; [1]) was > 50.1 µM and the TGI (SF-268; read-out: pTGI (converted)) was > 50.1 µM. The GI50 (HT-29) was > 50.1 µM, the LC50 (concentration killing 50% of cells) (HT-29) was > 50.1 µM and the TGI (HT-29; read-out: pTGI (converted)) was > 50.1 µM. The GI50 (SF-295) was 4.79 µM, the LC50 (SF-295) was > 50.1 µM and the TGI (SF-295; read-out: pTGI (converted)) was 17.4 µM. The GI50 (DU-145) was 32.4 µM, the LC50 (DU-145) was > 50.1 µM and the TGI (DU-145; read-out: pTGI (converted)) was > 50.1 µM. The GI50 (COLO 205) was > 50.1 µM, the LC50 (COLO 205) was > 50.1 µM and the TGI (COLO 205; read-out: pTGI (converted)) was > 50.1 µM. The GI50 (NCI/ADR-RES) was > 50.1 µM, the LC50 (concentration killing 50% of cells) (NCI/ADR-RES) was > 50.1 µM and the TGI (NCI/ADR-RES; read-out: pTGI (converted)) was > 50.1 µM. The GI50 (EKVX) was > 50.1 µM, the LC50 (EKVX) was > 50.1 µM and the TGI (EKVX; read-out: pTGI (converted)) was 20.4 µM. For the same molecule, the GI50 (LOX IMVI) was 25.1 µM, the LC50 (lethal concentration, 50% cell kill) (LOX IMVI) was > 50.1 µM and the TGI (LOX IMVI; read-out: pTGI (converted)) was > 50.1 µM. For the same molecule, the GI50 (UACC-257) was > 50.1 µM, the LC50 (UACC-257) was > 50.1 µM and the TGI (UACC-257; read-out: pTGI (converted)) was > 50.1 µM. The GI50 (NCI-H23) was 11.7 µM, the CC50 (NCI-H23; [1]) was > 50.1 µM and the TGI (NCI-H23; read-out: pTGI (converted)) was > 50.1 µM. For the same molecule, the GI50 (HL-60) was 20.4 µM, the LC50 (HL-60) was > 50.1 µM and the TGI (HL-60; read-out: pTGI (converted)) was > 50.1 µM. It also gave a GI50 (SF-539) of 4.27 µM, an LC50 (concentration killing 50% of cells) (SF-539) of 28.8 µM and a TGI (SF-539; read-out: pTGI (converted)) of 11.7 µM. For the same molecule, the GI50 (NCI-H522) was 6.46 µM, the LC50 (NCI-H522) was > 50.1 µM and the TGI (NCI-H522; read-out: pTGI (converted)) was 20 µM. For the same molecule, the GI50 (MCF7) was 31.6 µM, the LC50 (MCF7) was > 50.1 µM and the TGI (MCF7; read-out: pTGI (converted)) was > 50.1 µM. The GI50 (IGROV-1) was 8.91 µM, the LC50 (IGROV-1) was > 50.1 µM and the TGI (IGROV-1; read-out: pTGI (converted)) was 30.2 µM. For the same molecule, the GI50 (M14) was 18.6 µM, the LC50 (M14) was > 50.1 µM and the TGI (M14; read-out: pTGI (converted)) was > 50.1 µM. For the same molecule, the GI50 (OVCAR-8) was 25.1 µM, the LC50 (OVCAR-8) was > 50.1 µM and the TGI (OVCAR-8; read-out: pTGI (converted)) was > 50.1 µM. For the same molecule, the GI50 (UACC-62) was 7.24 µM, the LC50 (UACC-62) was > 50.1 µM and the TGI (UACC-62; read-out: pTGI (converted)) was 21.9 µM. For the same molecule, the GI50 (HCT-15) was > 50.1 µM, the LC50 (HCT-15) was > 50.1 µM and the TGI (HCT-15; read-out: pTGI) was > 50.1 µM. For the same molecule, the GI50 (HCT-116) was 9.12 µM, the LC50 (HCT-116) was > 50.1 µM and the TGI (HCT-116; read-out: pTGI (converted)) was 27.5 µM.
